Source: ChEMBL document CHEMBL1137350, “Discovery of a new class of macrocyclic antagonists to the human motilin receptor” (J Med Chem, 2006)
pIC50, pKi: −log10 of the molar value.

Key:
[1] = biological target: T1, Motilin receptor (Homo sapiens, UniProt O43193); assay: Activity at human MOTR expressed in CHO cells assessed as inhibition of motilin-induced calcium release upto 10 uM; assay type: functional, cell-based; conditions: filed as antagonist
Procedure, shortened: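 Aequorin luminescence assay on whole CHO cells expressing cloned human motilin receptor, measuring inhibition of motilin-induced Ca2+ release. Agonist activity was also checked at concentrations up to 10 µM. Compounds were TFA salts held as 10 mM DMSO stocks at -60 °C.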

[2] = biological target: T1, Motilin receptor; assay: Displacement of [125I]motilin from human MOTR
Procedure, shortened: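 Competition binding on isolated membranes expressing human motilin receptor, with radioiodinated porcine motilin ([125I]-motilin) as tracer. 11-point concentration curves gave Ki, with a top test concentration of 10 µM. Compounds came from 10 mM DMSO stocks stored at -60 °C.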

[3] = biological target: T1, Motilin receptor; assay: Activity at human MOTR expressed in CHO cells assessed as inhibition of motilin-induced calcium release; assay type: functional, cell-based
Procedure, shortened: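 Whole CHO cells expressing cloned human motilin receptor; intracellular Ca2+ release evoked by motilin read out by aequorin luminescence. Compounds were tested in antagonist mode and also checked for agonist activity at concentrations up to 10 µM. Compound stocks were 10 mM in DMSO, stored at -60 °C.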

T1 sequence (O43193 whole entry): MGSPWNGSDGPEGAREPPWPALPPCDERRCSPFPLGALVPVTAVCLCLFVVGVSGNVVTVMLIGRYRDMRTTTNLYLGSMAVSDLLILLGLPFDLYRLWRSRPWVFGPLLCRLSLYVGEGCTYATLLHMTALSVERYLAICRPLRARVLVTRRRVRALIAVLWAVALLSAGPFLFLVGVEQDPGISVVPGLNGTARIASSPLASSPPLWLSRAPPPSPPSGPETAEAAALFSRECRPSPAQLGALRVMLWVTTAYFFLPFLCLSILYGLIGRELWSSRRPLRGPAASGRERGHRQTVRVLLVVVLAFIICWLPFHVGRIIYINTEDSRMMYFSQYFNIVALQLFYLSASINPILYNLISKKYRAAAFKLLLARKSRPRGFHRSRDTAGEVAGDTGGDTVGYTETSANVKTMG

CCC[C@@H]1NC(=O)[C@@H](C(C)C)NC(=O)[C@@H](CCC(=O)O)NCCOc2ccccc2/C=C/CNC1=O
Activity [1]: Antagonist | pKi [2]: < 5.00

CCC[C@@H]1NC(=O)[C@@H](C(C)C)NC(=O)[C@H](Cc2ccc(O)cc2)NCCOc2ccccc2/C=C/CNC1=O
Activity [1]: Antagonist | pKi [2]: < 5.00

CCC[C@@H]1OC(=O)[C@@H](C(C)C)NC(=O)[C@@H](Cc2ccc(O)cc2)NCCOc2ccccc2CCCNC1=O
Activity [1]: Antagonist | pKi [2]: 5.73

CCC[C@@H]1NC(=O)[C@@H](C(C)C)NC[C@@H](Cc2ccc(O)cc2)NCCOc2ccccc2CCCNC1=O
Activity [1]: Antagonist | pKi [2]: 5.49

CCC[C@@H]1NC(=O)[C@@H](C(C)C)NC(=O)[C@@H](Cc2ccc(O)cc2)NCCCCc2ccccc2CCNC1=O
Activity [1]: Antagonist | pKi [2]: 5.22

CCC[C@@H]1NC(=O)[C@@H](C(C)C)NC(=O)[C@@H](Cc2cccc3ccccc23)NCCOc2ccccc2CCCNC1=O
Activity [1]: Antagonist | pKi [2]: 8.08

CCC[C@@H]1NC(=O)[C@@H](C(C)C)NC(=O)[C@@H](Cc2ccc(O)cc2)NCCOc2ccccc2CCCNC1=O
Activity [1]: Antagonist | pKi [2]: 7.26

CC(C)[C@H]1NC(=O)[C@@H](Cc2ccc(O)cc2)NCCOc2ccccc2/C=C/CNC(=O)[C@H](CO)NC1=O
Activity [1]: Antagonist | pKi [2]: 6.19

CCC[C@@H]1NC(=O)[C@@H](Cc2ccccc2)NC(=O)[C@@H](Cc2ccc(O)cc2)NCCOc2ccccc2/C=C/CNC1=O
Activity [1]: Antagonist | pKi [2]: 5.82

CCC[C@@H]1NC(=O)[C@@H](CO)NC(=O)[C@@H](Cc2ccc(O)cc2)NCCOc2ccccc2/C=C/CNC1=O
Activity [1]: Antagonist | pKi [2]: < 5.00

CCC[C@@H]1NC(=O)[C@@H](C(C)C)NC(=O)[C@@H](Cc2ccccc2)NCCOc2ccccc2CCCNC1=O
Activity [1]: Antagonist | pKi [2]: 7.24

CCC[C@@H]1NC(=O)[C@@H](C(C)C)NC(=O)[C@@H](Cc2ccc(O)cc2)NCCc2ccccc2CCCNC1=O
Activity [1]: Antagonist | pKi [2]: < 5.00

CCC[C@@H]1NC(=O)[C@@H](C(C)C)NC(=O)[C@@H](Cc2ccc3ccccc3c2)NCCOc2ccccc2CCCNC1=O
Activity [1]: Antagonist | pKi [2]: 7.10

CCC[C@@H]1NC(=O)[C@@H](C(C)C)NC(=O)[C@@H](Cc2ccc(O)cc2)NCCc2ccccc2/C=C/CNC1=O
Activity [1]: Antagonist | pKi [2]: 5.01

CC(C)[C@H]1NC(=O)[C@@H](Cc2ccc(O)cc2)NCCOc2ccccc2/C=C/CNC(=O)[C@H](CCCCN)NC1=O
Activity [1]: Antagonist | pKi [2]: 6.18

CCC[C@@H]1NC(=O)[C@H](C(C)C)NC(=O)[C@@H](Cc2ccc(O)cc2)NCCOc2ccccc2/C=C/CNC1=O
Activity [1]: Antagonist | pKi [2]: < 5.00

CCC[C@@H]1NC(=O)[C@@H](C(C)C)NC(=O)[C@@H](Cc2ccc(O)cc2)NCCc2ccccc2/C=C\CCNC1=O
Activity [1]: Antagonist | pKi [2]: < 5.00

CCC[C@@H]1NC(=O)[C@@H](C(C)C)NC(=O)[C@@H](Cc2ccc(O)cc2)NCCCCCCCCNC1=O
Activity [1]: Antagonist | pKi [2]: 5.92

CCC[C@H](NC(=O)[C@H](NC(=O)[C@@H](Cc1ccc(O)cc1)NCCOc1ccccc1/C=C/CNC(C)=O)C(C)C)C(N)=O
Activity [1]: Antagonist | pKi [2]: < 5.00

CCC[C@@H]1NC(=O)[C@@H](C(C)C)NC(=O)[C@@H](Cc2ccc(O)cc2)NCCCc2ccccc2/C=C/CNC1=O
Activity [1]: Antagonist | pKi [2]: < 5.00

CCC[C@@H]1NC(=O)[C@@H](C(C)C)NC(=O)[C@@H](CC2CCCCC2)NCCOc2ccccc2CCCNC1=O
Activity [1]: Antagonist | pKi [2]: 5.49

CCC[C@@H]1NC(=O)[C@@H](C(C)C)OC(=O)[C@@H](Cc2ccc(O)cc2)NCCOc2ccccc2CCCNC1=O
Activity [1]: Antagonist | pKi [2]: 6.72

CCC[C@@H]1NC(=O)[C@@H](C(C)C)NC(=O)[C@@H](Cc2ccc(O)cc2)NCc2ccccc2CCCCNC1=O
Activity [1]: Antagonist | pKi [2]: < 5.00

CC(C)C[C@@H]1NC(=O)[C@@H](C(C)C)NC(=O)[C@@H](Cc2ccc(O)cc2)NCCOc2ccccc2/C=C/CNC1=O
Activity [1]: Antagonist | pKi [2]: 7.21

CCC[C@@H]1NC(=O)[C@@H](C(C)C)NC(=O)[C@@H](Cc2c[nH]c3ccccc23)NCCOc2ccccc2CCCNC1=O
Activity [1]: Antagonist | pKi [2]: 6.59

CCC[C@@H]1NC(=O)[C@@H](C(C)C)NC(=O)[C@@H](Cc2ccc(O)cc2)NC/C=C/CCNC1=O
Activity [1]: Antagonist | pKi [2]: 6.15

CCC[C@@H]1NC(=O)[C@@H](C(C)C)NC(=O)[C@@H](Cc2ccc(O)cc2)NCCc2ccccc2CCCCNC1=O
Activity [1]: Antagonist | pKi [2]: 5.22

CC[C@H](C)[C@H](NC(=O)[C@@H]1CCCN1C(=O)[C@@H](NC(=O)[C@@H](N)Cc1ccccc1)C(C)C)C(=O)N[C@@H](Cc1ccccc1)C(=O)N[C@H](C(=O)N[C@@H](Cc1ccc(O)cc1)C(=O)NCC(=O)N[C@@H](CCC(=O)O)C(=O)N[C@@H](CC(C)C)C(=O)N[C@@H](CCC(N)=O)C(=O)N[C@@H](CCCNC(=N)N)C(=O)N[C@@H](CCSC)C(=O)N[C@@H](CCC(N)=O)C(=O)N[C@@H](CCC(=O)O)C(=O)N[C@@H](CCCCN)C(=O)N[C@@H](CCC(=O)O)C(=O)N[C@@H](CCCNC(=N)N)C(=O)N[C@@H](CC(N)=O)C(=O)N[C@@H](CCCCN)C(=O)NCC(=O)N[C@@H](CCC(N)=O)C(=O)O)[C@@H](C)O [MOTILIN]
pKi [2]: 9.44

CCC[C@@H]1NC(=O)[C@@H](C(C)C)NC(=O)[C@@H](CCCCN)NCCOc2ccccc2/C=C/CNC1=O
Activity [1]: Antagonist | pKi [2]: < 5.00

CCC[C@@H]1NC(=O)[C@@H](C(C)C)NC(=O)[C@@H](Cc2ccccc2)NCCOc2ccccc2/C=C/CNC1=O
Activity [1]: Antagonist | pKi [2]: 7.11

CCC[C@@H]1NC(=O)[C@@H](C(C)C)NC(=O)[C@@H](Cc2ccc(O)cc2)N(C)CCOc2ccccc2CCCNC1=O
Activity [1]: Antagonist | pKi [2]: 5.56

CC(C)[C@H]1NC(=O)[C@@H](Cc2ccc(O)cc2)NCCOc2ccccc2/C=C/CNC(=O)[C@H](Cc2ccccc2)NC1=O
Activity [1]: Antagonist | pKi [2]: 6.73

CCC[C@@H]1NC(=O)[C@@H](C(C)C)NC(=O)[C@@H](Cc2csc3ccccc23)NCCOc2ccccc2CCCNC1=O
Activity [1]: Antagonist | pKi [2]: 7.96

CCC[C@@H]1NC(=O)[C@@H](C(C)C)NC(=O)[C@@H](CCc2ccccc2)NCCOc2ccccc2CCCNC1=O
Activity [1]: Antagonist | pKi [2]: 5.83

CCC[C@@H]1NC(=O)[C@@H](C)NC(=O)[C@@H](Cc2ccc(O)cc2)NCCOc2ccccc2/C=C/CNC1=O
Activity [1]: Antagonist | pKi [2]: 6.71

CCC[C@@H]1NC(=O)[C@@H](C(C)C)N(C)C(=O)[C@@H](Cc2ccc(O)cc2)NCCOc2ccccc2CCCNC1=O
Activity [1]: Antagonist | pKi [2]: < 5.00

CC(C)[C@H]1NC(=O)[C@@H](Cc2ccc(O)cc2)NCCOc2ccccc2/C=C/CNC(=O)[C@H](CC(=O)O)NC1=O
Activity [1]: Antagonist | pKi [2]: 5.59

CC(C)C[C@H]1C(=O)NCCCc2ccccc2OCCN[C@H](Cc2ccc(O)cc2)C(=O)N[C@H](C(C)C)C(=O)N1C
Activity [1]: Antagonist | pKi [2]: 6.65

CCC[C@H](NC(=O)[C@H](NC(=O)[C@H](N)Cc1ccc(O)cc1)C(C)C)C(N)=O
Activity [1]: Antagonist | pKi [2]: < 5.00

CCC[C@@H]1NC(=O)[C@@H](C(C)C)NC(=O)[C@@H](Cc2ccc(O)cc2)NCCOc2ccccc2CCNC1=O
Activity [1]: Antagonist | pKi [2]: 6.01

CCC[C@@H]1NC(=O)[C@@H](C(C)C)NC(=O)[C@@H](C(C)C)NCCOc2ccccc2/C=C/CNC1=O
Activity [1]: Antagonist | pKi [2]: 5.45

CCC[C@@H]1NC(=O)[C@@H](C(C)C)NC(=O)[C@@H](C)NCCOc2ccccc2/C=C/CNC1=O
Activity [1]: Antagonist | pKi [2]: < 5.00

CCC[C@H]1NC(=O)[C@@H](C(C)C)NC(=O)[C@@H](Cc2ccc(O)cc2)NCCOc2ccccc2/C=C/CNC1=O
Activity [1]: Antagonist | pKi [2]: 6.47

CC(C)[C@H]1NC(=O)[C@@H](Cc2ccc(O)cc2)NCCOc2ccccc2/C=C/CNC(=O)[C@H](C)NC1=O
Activity [1]: Antagonist | pKi [2]: 5.86

CCC[C@@H]1NC(=O)[C@@H](C(C)C)NNC(=O)[C@@H](Cc2ccc(O)cc2)NCCOc2ccccc2CCCNC1=O
Activity [1]: Antagonist | pKi [2]: 5.62

CCC[C@@H]1NC(=O)[C@@H](C(C)C)NC(=O)[C@@H](c2ccccc2)NCCOc2ccccc2CCCNC1=O
Activity [1]: Antagonist | pKi [2]: < 5.00

CCC[C@@H]1NC(=O)[C@@H](C(C)C)NC(=O)[C@@H](Cc2ccc(O)cc2)NCCCc2ccccc2CCNC1=O
Activity [1]: Antagonist | pKi [2]: < 5.00

CCC[C@@H]1NC(=O)[C@@H](C(C)C)NC(=O)[C@@H](Cc2ccc(O)cc2)NCCCc2ccccc2CCCNC1=O
Activity [1]: Antagonist | pKi [2]: < 5.00

CCC[C@@H]1NC(=O)[C@@H](C(C)C)NC(=O)[C@@H](Cc2ccc(O)cc2)NCCCc2ccccc2/C=C\CCNC1=O
Activity [1]: Antagonist | pKi [2]: 5.14

CCC[C@@H]1NC(=O)[C@@H](C(C)C)NC(=O)[C@@H](Cc2ccc(O)cc2)N(C(C)=O)CCOc2ccccc2CCCNC1=O
Activity [1]: Antagonist | pKi [2]: 5.19

CCC[C@@H]1NC(=O)[C@@H](CCC(=O)O)NC(=O)[C@@H](Cc2ccc(O)cc2)NCCOc2ccccc2/C=C/CNC1=O
Activity [1]: Antagonist | pKi [2]: 5.31

CCC[C@@H]1NC(=O)[C@@H](C(C)C)NC(=O)[C@@H](Cc2ccc(O)cc2)NCCOc2ccccc2/C=C/CNC1=O
Activity [1]: Antagonist | pIC50 [3]: 7.13 | pKi [2]: 6.86
